# Sampled rows, rich in hits. Any-hit rate of the full collection: about 2.2%.
# RBBP9 inh: inhibitors of human serine hydrolase RBBP9; O75884; recombinant RBBP9, FP-Rh probe fluorescence polarization; inhibition, % at 7.94 µM; actives 0.2% (n = 220,000);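 active = inhibition above the campaign mean of all tested compounds plus 3 SD, cut at about 14% in these data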;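 note: plate controls were DMSO wells with RBBP9 for no effect and wells lacking RBBP9 protein for full effect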
#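 System: RBBP9 protein | Quantity: 2.5 µM RBBP9 dispensing solution, before mixing | Reagent: FP-Rh probe, 375 nM dispensing solution | Timing: Enzyme-compound preincubation 30 min, then probe labeling 45 min, 25 °C | Measured by: Fluorescence polarization | Read-out: % inhibition | Replication: One well per compound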
# p97 inhibitor: inhibitors of human p97 ATPase; inhibition, % at 8 µM; recombinant p97 ATPase, Kinase-Glo ATP luminescence, 3 h; P55072; actives 0.42% (n = 220,000); in the data active = inhibition above about 15%;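 note: 0% = DMSO vehicle and 100% = wells lacking enzyme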
# Arbovirus anti: arbovirus infection inhibition. arbovirus infection cell-based antiviral screen. inhibition, % at 10 µM. actives 0.37% (n = 200,000). AID 1251; in the data active = inhibition above about 30%
# DTT redox prof: compounds producing H2O2 with reducing agent – biochemical, NIH compound library profiling, artefact control for MLSCN library redox annotation, primary screen. activation, % at 10 µM. AID 878. DTT-dependent redox cycling H2O2, phenol red/HRP absorbance; 100% = 100 µM peroxide control, 0% = buffer. actives 0.03% (n = 200,000);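 active = activation of at least 50% relative to the plate's high and low controls in the primary single-dose screen; inactive = activation below 50%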;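 note: compound incubated with DTT at 0.8 mM final as the reducing agent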
# PKD1 inh: blocks activity of human protein kinase D1. Q15139. PKD1 kinase fluorescence polarization assay. inhibition, % (concentration not given with the values). actives 0.056% (n = 200,000). AID 797; in the data active = inhibition above about 50%
# Wee1 degr inh: human Wee1 degradation inhibition, primary screen | P30291 | HeLa Luc-Wee1K328M stability, luciferase luminescence; 100% = proteasome inhibitor MG132 effect | reporter increase, % at 5 µM | actives 1.2% (n = 220,000);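 active = activation above the mean of all tested compounds plus 3 SD, set per screening run, cut at about 8.8% in these data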;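 note: cells exposed to compound for 20 h before luminescence read; 0% = DMSO alone and 100% = MG132 at 30 µM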
# Numbers without * were called inactive; . = not tested or not shown; ! = a repeat was not active.
SMILES,RBBP9 inh,p97 inhibitor,Arbovirus anti,DTT redox prof,PKD1 inh,Wee1 degr inh
COc1ccc(-c2nc(C#N)c(NCCc3ccccc3)o2)cc1,-2.1,-0.1,8.0,-0.1,-4.9,0.8
O=C(O)c1ccccc1NN=C1CCCCC1,3.0,2.3,1.9,0.4,-6.0,9.8*
O=C(CSCC(=O)N1CCCCC1)OCC(=O)c1c[nH]c2ccccc12,-5.5,10.2,74.6*,1.4,3.6,-3.5
O=C(Nc1sc2c(c1C(=O)O)CCC2)c1ccc(F)cc1,-8.9,2.4,42.1*,0.8,-6.1,3.6
COc1cc(OC)cc(C(=O)Nc2cccc(N3CCCC3)c2)c1,-7.0,5.2,0.5,1.0,-3.9,3.2
Cc1ccc(Cl)c(OCC(=O)Nc2sc(C)c(C)c2C#N)c1,4.8,0.5,-2.9,0.1,0.2,8.8*
Cc1nn(Cc2ccccc2)c2c1C(c1cccc(Cl)c1)C(C#N)=C(N)O2 (stereo unspecified),-0.6,0.4,-5.2,0.1,-0.5,3.5
Cc1csc(SCCn2c(Br)nc3c2c(=O)[nH]c(=O)n3C)n1,0.9,1.8,7.5,-0.7,2.8,1.2
Fc1ccccc1COc1ccc2ccccc2c1CNc1nn[nH]n1,-0.1,8.2,31.1*,0.3,-3.1,-3.0
CCSc1nc2c(c(=O)[nH]1)C(C(C)C)C(C#N)=C(N)O2 (stereo unspecified),5.5,3.3,8.6,-1.9,0.3,9.1*
O=C(O)C(O)C(O)c1nc2ccccc2[nH]1 (stereo unspecified),-12.7,0.1,-1.0,-0.3,-5.3,-3.0
CS(=O)(=O)N1CCN=C1SCc1ccc([N+](=O)[O-])cc1,1.9,-0.2,2.6,0.0,9.7,9.1*
Cc1cccc(-c2nsc(SCC(=O)NCC3CCCO3)n2)c1 (stereo unspecified),0.3,1.6,9.7,0.0,-2.2,9.5*
CC(C)(C)NC(=S)N/N=C\c1ccc(-c2ccc([N+](=O)[O-])cc2)o1,-1.6,4.4,.,.,.,-0.5
O=c1[nH]c(SCc2ccccc2F)nc2ccccc12,1.4,4.4,0.6,-0.2,-4.0,0.2
COc1ccc2oc(C(=O)C3CC3)c(N)c2c1,-4.3,0.8,0.6,0.9,8.1,9.6*
CCCCCn1c(CN2CCCCC2CC)nc2c1c(=O)n(C)c(=O)n2C (stereo unspecified),-5.5,-0.3,.,-0.9,-9.4,10.7*
O=C1C(c2c(O)[nH]c3ccccc23)=Nc2ccccc21,1.5,4.0,-0.2,.,.,12.0*
CCc1nn2cc(C(=O)c3ccccc3O)cnc2c1-c1ccc(F)cc1,-13.5,2.5,41.1*,0.1,5.3,3.4
COc1ccccc1C(=O)N/C(=C/c1ccccc1)C(=O)Nc1ccc(C(=O)O)cc1,4.8,4.5,6.6,2.4,2.9,10.3*
O=C(NCCCn1ccnc1)c1nn2c(C(F)(F)F)cc(-c3ccc(Br)cc3)nc2c1Cl,-4.5,-0.2,-5.2,0.0,-4.0,-4.8
CCOC(=O)c1cnc(SCc2nc(N)nc(Nc3ccc(F)cc3)n2)nc1N,-11.9,-1.6,5.1,2.7,2.0,-0.3
Cc1ccc(NC(=O)N2C(=O)C3(OCCO3)c3ccccc32)cc1,-3.2,3.9,15.2,-0.6,-27.4,20.9*
Cc1ccc(C(=O)NC(C)CCc2ccccc2)cc1[N+](=O)[O-] (stereo unspecified),0.4,0.4,1.3,1.4,-4.2,11.3*
COc1ccc(OC)c(NC(=O)CN(C)CC(=O)Nc2ccccc2Br)c1,4.4,-1.7,4.4,0.0,-3.0,-2.0
CN(NS(=O)(=O)c1ccc(Cl)cc1)c1cnn(C)c(=O)c1Cl,-0.1,4.8,.,.,.,9.9*
CCC(CC)NC(=O)CO/N=C/c1ccccc1OC(F)F,0.4,0.0,2.5,-0.2,-4.8,-0.8
COc1ccc(CC(=O)NC(C)c2nnc(SCC(=O)Nc3ccccc3)n2C)cc1 (stereo unspecified),-0.2,3.3,7.5,-0.8,1.1,-3.1
C=CCN(CC=C)C(=S)NC(=O)c1ccc(C)c(Br)c1,-9.2,-0.5,-20.8,-0.2,-6.3,-0.2
Cc1cccc(C(=O)Nc2cccc(Br)c2)c1[N+](=O)[O-],-10.6,4.3,-5.7,-1.6,-5.5,-1.2

# From PubChem BioAssay
